Source: PubChem
Compounds with a hit are over-represented: about 2.3% of the library has one in this group of screens.
SKN-1 block = inhibitors of C. elegans SKN-1 | hit rate 0.49% among 360,000 | AID 624304 | inhibition, % at 21.8 µM | C. elegans VP596 Pgst-4::GFP/RFP ratio, acrylamide-induced, 24 h;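 active = interference check ratio from 0.5 to 1.5 plus GFP to RFP signal ratio inhibition reaching or exceeding a fixed threshold, cut at about 30% in these data, passing the limit was not always enough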
MT1-MMP act inh = inhibitors of human MT1-MMP activation; HT1080 RFP-PRO-GFP cells, GFP/RFP ratio fluorescence, overnight; percent of plate control window, DMSO zero; GFP/RFP ratio change, % at 20 µM; P50281; hit rate 0.061% among 360,000; AID 651647;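 active = GFP/RFP ratio change of at least 30% with cell ATP level not reduced by more than half and red fluorescence within 50% of control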
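Assay system: HT1080 cells carrying an RFP-PRO-GFP reporter | Dosing: Single dose of 20 µM compound, 1% DMSO final | Incubation: Cells overnight before dosing, compound overnight, 37 °C, 5% CO2 | Evaluation: GFP/RFP fluorescence ratio | Control set: DMSO and RFP-L50D-GFP cell wells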
ATG4B inhibitor = inhibitors of human ATG4B cysteine protease; ATG4B cleavage of LC3-PLA2, NBD-HPC fluorescence, 1 h; hit rate 0.51% among 340,000; inhibition, % at 8.33 µM; AID 504462; Q9Y4P1; in the data active = inhibition above about 40%
Target sequence (Q9Y4P1 whole entry, looked up): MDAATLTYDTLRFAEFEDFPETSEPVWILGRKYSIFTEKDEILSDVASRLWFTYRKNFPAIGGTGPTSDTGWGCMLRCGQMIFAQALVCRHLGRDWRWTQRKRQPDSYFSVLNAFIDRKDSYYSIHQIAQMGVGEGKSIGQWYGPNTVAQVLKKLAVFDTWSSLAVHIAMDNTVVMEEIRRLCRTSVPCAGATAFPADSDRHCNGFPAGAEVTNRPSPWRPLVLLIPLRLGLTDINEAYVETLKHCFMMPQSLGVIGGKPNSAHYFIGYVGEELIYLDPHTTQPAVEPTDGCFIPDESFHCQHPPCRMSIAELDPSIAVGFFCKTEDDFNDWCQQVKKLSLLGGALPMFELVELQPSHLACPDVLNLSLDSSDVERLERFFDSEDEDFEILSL
MPTP block = permeability transition pore inhibition | isolated mouse mitochondria, Ca2+ swelling absorbance, 30 min | inhibition, % at 10 µM | hit rate 1.4% among 360,000 | AID 602449;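 active = inhibition of 50% or more, scaled per plate between neutral and stimulator controls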;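 note: 0% = DMSO wells given calcium and 100% = 1 mM EGTA wells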
MPTP counter = membrane potential counter-screen of mitochondrial pore inhibitors; shares compounds with MPTP block; isolated mitochondria, Rhodamine 123 fluorescence; inhibition, % at 10 µM; hit rate 78% among 5,000; in the data active = inhibition above about 22%;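 note: 0% = DMSO vehicle and 100% = positive control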
MPTP swell DR = MPTP inhibition, dose response swelling confirmation | shares compounds with MPTP block | isolated mitochondria swelling, absorbance | IC50, µM | hit rate 58% among 780 | AID 651561; in the data active = IC50 below about 20 µM
MPTP counter DR = counter-screen for mitochondrial permeability transition pore inhibitors, dose response. shares compounds with MPTP block. isolated mitochondria counterscreen, fluorescence read-out. IC50, µM. hit rate 49% among 780. AID 651564; in the data active = IC50 below about 80 µM
* marks the source's active call; other numbers are inactive results; i = inactive; . = no result shown.

SMILES | SKN-1 block | MT1-MMP act inh | ATG4B inhibitor | MPTP block | MPTP counter | others
Cc1ccc(NC(=O)CCC(=O)N/N=C/c2cccnc2)cc1 | -1 | -2 | -9 | 0 | .
COc1ccc(C2Nc3cccc4cccc(c34)N2)cc1Br | 21 | -3 | 0 | 2 | .
O=C(COC(=O)c1ccccc1)Nc1ncc([N+](=O)[O-])s1 | 6 | 1 | 20 | 0 | .
CCCCCc1c2c(cc(O)c1C(=O)O)OC(=O)c1c(cc(OC)cc1C(=O)CCCC)O2 | -3 | 3 | 16 | 90* | 28*
CCOC(=O)C(C)On1c(-c2ccccc2)nc2ccc([N+](=O)[O-])cc21 (stereo not drawn) | -1 | 2 | -9 | -2 | .
CCOC(=O)c1ccc(NC(=O)c2cccc(S(=O)(=O)N3c4ccccc4CC3C)c2)s1 (stereo not drawn) | -1 | -27 | -13 | 74* | 73*
CC(CCCC(C)(C)O)NC(=O)c1cc(COc2ccc3ncccc3c2)on1 (stereo not drawn) | -1 | -8 | 1 | 92* | 79*
Cc1ccc(C)c(OCCCNCc2ccccc2)c1 | 6 | 5 | 5 | 4 | .
CCCCCCCc1nc2sc3c(c2c(=O)n1N)CC(C)(C)OC3 | -3 | 1 | 4 | 4 | .
COc1ccc(NC(=O)NCCCN2CCN(c3cc(C)ccc3C)CC2)cc1 | -10 | 2 | -9 | 82* | -4 | MPTP swell DR=15*;MPTP counter DR=39*
CC(=O)Nc1ccc(S(=O)(=O)NC(C)C(=O)NCC(c2ccco2)N(C)C)cc1 (stereo not drawn) | 12 | 0 | 2 | 2 | .
Cc1ccc(S(=O)(=O)N2CCCCC2)cc1C(=O)N(CCc1ccccc1)Cc1ccccc1 | 5 | -11 | -6 | -1 | .
CC(C)COc1ccc(C/C(N)=N/n2cnnc2)cc1 | -11 | -1 | -5 | 66* | 54*
Oc1ccc(C[C@H]2CNCCN2CCc2cc(C(F)(F)F)cc(C(F)(F)F)c2)cc1 | -3 | -1 | -8 | 0 | .
N#C/C(=N\Nc1ccc(S(=O)(=O)N2CCCCC2)cc1)C(N)=S | -4 | 4 | -5 | 79* | 79*
O=c1[nH]c2ccccc2n2c(=S)[nH]nc12 | 4 | 6 | 13 | 1 | .
O=C(CCCCN1CCCCC1)c1ccc2c(c1)Cc1ccccc1-2 | -6 | 3 | -7 | 95* | 81*
O=C(Nc1ccccc1)Nc1ncc([N+](=O)[O-])s1 | -3 | -7 | 7 | 88* | 82*
CCOc1ccc(NC(=O)CSc2ncc(-c3ccc(F)cc3)n2Cc2ccco2)cc1 | -14 | 1 | 4 | 8 | .
O=C(NCc1ccco1)/C(=C\c1ccco1)NC(=O)c1ccco1 | -19 | -7 | -4 | 2 | .
N#Cc1ccc(NC(=S)Nc2ccccc2)cc1 | 13 | 5 | 2 | 90* | 92*
COc1ccc(NS(=O)(=O)c2ccc3c(c2)OCCO3)cc1OC | -3 | 4 | -4 | 85* | 86*
Cc1sc(NC(=O)c2cccs2)nc1-c1ccccc1 | 19 | -40 | 33 | 0 | .
O=C(Nn1nnnc1Nc1ccccc1)C12CC3CC(CC(C3)C1)C2 | 9 | 7 | -5 | -2 | .
Cc1cccc2sc(N(CCN(C)C)C(=O)C3CCN(S(=O)(=O)c4cccs4)CC3)nc12 | -4 | 0 | -13 | 72* | -18 | MPTP swell DR=i;MPTP counter DR=>80
Cc1ccc(-c2cc(C(=O)Nc3cccnc3)[nH]n2)c(O)c1C | -7 | 1 | 15 | 62* | 71*
Oc1ccc(-c2nc3c4c(ncn3n2)-c2ccccc2CC42CCCC2)cc1 | 6 | -5 | -5 | 18 | .
CCOC(=O)CSc1nnc(CNc2cccc(Cl)c2)n1C | -3 | 3 | -5 | 4 | .
CCc1ccc(C(=O)CN2C(=O)NC3(CCOc4ccccc43)C2=O)s1 (stereo not drawn) | 19 | -1 | 0 | -1 | .
Nc1cc(=O)nc(SCC(=O)N(C2CCCCC2)C2CCCCC2)n1-c1ccccc1 | -5 | -2 | -5 | 64* | -12 | MPTP swell DR=>100;MPTP counter DR=>80
